Data set [1] is filed under the species Rattus norvegicus. As to the kind of experiment: Efficacy in T-cell mediated inflammatory response by delayed type hypersensitivity model in Sprague-Dawley rat. The data set is classed as functional.
Data set [2] is described as follows: Tmax in male Sprague-Dawley rat administered with 2.5 mg/kg, po. Also noted: dose 2.5 mg/kg, route oral. The settings on record: in vivo. The data set is classed as ADME, organism-based.
The species named for data set [3] is Rattus norvegicus. As to the kind of experiment: Efficacy in CD4+ T-cell mediated experimental autoimmune encephalomyelitis model in Lewis rat. The data set is classed as functional. An outline of the steps: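 Rat EAE induced by subcutaneous injection of homogenized isologous spinal cord in modified complete Freund's adjuvant; value reported with range and n.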

Data set [4] is filed under the species Rattus norvegicus. Kind of data set: Efficacy in T-cell mediated adjuvant arthritis model in Lewis rat. The data set is classed as functional.
A short description of data set [5]: Half life in male Sprague-Dawley rat administered with 2.5 mg/kg, po. The settings on record: in vivo. The data set is classed as ADME, organism-based. Details: dose 2.5 mg/kg, route oral.
A short description of data set [6]: Oral bioavailability in male Sprague-Dawley rat administered with 2.5 mg/kg, po. The data set is classed as ADME, organism-based. The note with it: in vivo.
Data set [7] can be described thus: AUC in male Sprague-Dawley rat administered with 2.5 mg/kg, po. The data set is classed as ADME, organism-based. Details: dose 2.5 mg/kg, route oral. The settings on record: plasma.
Data set [8] is described as follows: Cmax in male Sprague-Dawley rat administered with 2.5 mg/kg, po. The data set is classed as ADME, organism-based. The note with it: in vivo. Also noted: dose 2.5 mg/kg, route oral.
The subject of data set [9] is T-cell. As to the kind of experiment: T-cell antiproliferative activity in human mixed lymphocyte reaction. The data set is classed as functional, cell-based. The method in brief:
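Human mixed lymphocyte reaction carried out in serum-containing medium; IC50 given as mean ± SEM for n determinations.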

Data set [10] deals with T-cell. As to the kind of experiment: Antiproliferative activity in Lewis rat lymph node cells in rat mixed lymphocyte reaction. The data set is classed as functional, cell-based. An outline of the steps:
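Rat mixed lymphocyte reaction run serum free: Lewis rat lymph node cells (responders) stimulated by Brown–Norway splenocytes; IC50 reported as mean ± SEM of n determinations.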

The nature of data set [11]: Half life in human in a multiple dose escalation study. The data set is classed as ADME, organism-based. The settings on record: in vivo.

SMILES strings stand for the structures.

Here are results for four compounds from ChEMBL document CHEMBL1141950, “Rapamycin analogs with reduced systemic exposure” (Bioorg Med Chem Lett, 2005).

One may read the ED50 as the dose that gives a 50% effect, or the effect in half of the subjects. A word on the Tmax: it is the time from dosing to the highest level. The term half-life denotes the time in which the quantity being followed falls by half. High values mean slow loss, low ones fast loss. Usually bioavailability stands for the share of a dose that reaches the circulation, judged against a reference dose that is usually intravenous. Low values mean poor availability, high ones good availability. For orientation: AUC means the area under the concentration-time curve, a measure of exposure. The low end stands for low exposure, the high end for high exposure. The term Cmax denotes the maximum level reached in the sampled fluid or tissue. The term IC50 denotes the concentration needed to halve the response being measured. On to `CO[C@H]1C[C@@H]2CC[C@@H](C)[C@@](O)(O2)C(=O)C(=O)N2CCCC[C@H]2C(=O)OC([C@H](C)C[C@@H]2CC[C@@H](OC(=O)N(C)OC)[C@H](OC)C2)CC(=O)[C@H](C)/C=C(\C)[C@@H](O)[C@@H](OC)C(=O)[C@H](C)C[C@H](C)/C=C/C=C/C=C/1C` (stereo not given in full), for which the ED50 in the data set filed under Rattus norvegicus [1] turned out to be 0.4 mg/kg; in the data set listed under Rattus norvegicus [3], 0.5 mg/kg; in the data set filed under Rattus norvegicus [4], 0.3 mg/kg. The Tmax in [2] is 0.4 h. The compound also had a half-life in data set [5] of 8.7 h. Also, the bioavailability in [6] stood at 6.2%. Besides, the AUC in data set [7] is 132 ng·h/mL. In data set [8], this compound registered a Cmax of 29.7 ng/mL. The IC50 with T-cell [9] was found to be 0.0059 µM; with T-cell [10] it was 2.5 µM.
In the data set listed under Rattus norvegicus [1], `CO[C@H]1C[C@@H]2CC[C@@H](C)[C@@](O)(O2)C(=O)C(=O)N2CCCC[C@H]2C(=O)O[C@H]([C@H](C)C[C@@H]2CC[C@H](n3ncnn3)[C@H](OC)C2)CC(=O)[C@H](C)/C=C(\C)[C@@H](O)[C@@H](OC)C(=O)[C@H](C)C[C@H](C)/C=C/C=C/C=C/1C` registered an ED50 of 2 mg/kg. The IC50 came to 0.0033 µM with T-cell [9] and 1.5 µM with T-cell [10].
With `CO[C@H]1C[C@@H]2CC[C@@H](C)[C@@](O)(O2)C(=O)C(=O)N2CCCC[C@H]2C(=O)O[C@H]([C@H](C)C[C@@H]2CC[C@@H](O)[C@H](OC)C2)CC(=O)[C@H](C)/C=C(\C)[C@@H](O)[C@@H](OC)C(=O)[C@H](C)C[C@H](C)/C=C/C=C/C=C/1C` [SIROLIMUS], the values for the ED50 in the data set filed under Rattus norvegicus [1], in the data set filed under Rattus norvegicus [3] and in the data set listed under Rattus norvegicus [4] were 0.5 mg/kg, 0.3 mg/kg and 0.2 mg/kg, respectively. Moreover, the Tmax in [2] worked out at 0.5 h. In addition, the results for the half-life in data set [5] and in data set [11] were 33.4 h and 63 h, respectively. In data set [6], this compound gave a bioavailability of 43.2%. Besides, the AUC in data set [7] worked out at 559 ng·h/mL. In addition, the highest level in [8] (Cmax) was 50.8 ng/mL. Further, the IC50 with T-cell [9] was determined as 0.0016 µM; with T-cell [10], 2.6 µM.
Take `CO[C@H]1C[C@@H]2CC[C@@H](C)[C@@](O)(O2)C(=O)C(=O)N2CCCC[C@H]2C(=O)O[C@H]([C@H](C)C[C@@H]2CC[C@H](n3cnnn3)[C@H](OC)C2)CC(=O)[C@H](C)/C=C(\C)[C@@H](O)[C@@H](OC)C(=O)[C@H](C)C[C@H](C)/C=C/C=C/C=C/1C` [ZOTAROLIMUS]: the results for the ED50 in the data set listed under Rattus norvegicus [1], in the data set filed under Rattus norvegicus [3] and in the data set listed under Rattus norvegicus [4] were 1.7 mg/kg, 1.2 mg/kg and 0.7 mg/kg, respectively. For the same compound, the Tmax in data set [2] was determined as 0.4 h. Further, the half-life in [5] is 7.9 h; in data set [11], 25 h. The same compound displayed a bioavailability in data set [6] of 12.1%. In data set [7], this compound returned an AUC of 163 ng·h/mL. This compound also showed a Cmax in [8] of 46.7 ng/mL. Moreover, the concentration for half-maximal inhibition (IC50) came to 0.002 µM in the data set on T-cell [9] and 1.4 µM with T-cell [10].
